{
  "source": "paper PMC9904295",
  "about": "(Drug Delivery, 2023)",
  "key": {"[1]": {"assay": "Pharmacokinetic study in rats, intravenous", "type": "in vivo, Sprague-Dawley rats", "conditions": "i.v., 5 mg/kg in OXA", "method_in_brief": "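Twelve Sprague-Dawley rats (half male) were split into two groups and given one i.v. dose equivalent to 5 mg/kg. The free drug was prepared in 5% glucose. Retro-orbital blood was taken at 0.083–24 h and centrifuged at 12,000 rpm for 5 min. Plasma drug was measured by UPLC-MS/MS and total Pt by ICP-MS. Non-compartmental analysis gave AUC, Cmax, t1/2, MRT and CL; mean ± SD, n = 6.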"}, "[2]": {"tested_on": "SW620 cells", "assay": "In vivo antitumor efficacy in xenograft tumor-bearing mice", "design": "species or system BALB/c nude mice", "conditions": "xenograft tumor-bearing nude mice, i.v. once a week", "method_in_brief": "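Male BALB/c nude mice (18–20 g) were inoculated with 3 × 10^6 SW620 cells at the right third fat pad. At tumors of about 100–200 mm3 they were randomised into six groups, with 5% glucose as control. Test compound was given i.v. by tail vein once a week for 4 weeks at 5 or 10 mg/kg (free form) or 5, 10 or 20 mg/kg (nanoparticle). Tumor volume (L × W × W/2) and body weight were measured three times weekly, and RTV = V/V0. Tumors were weighed at the end; n = 6, mean ± SD, Student's t test.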"}, "[3]": {"assay": "Toxicity evaluation after repeated dosing", "type": "in vivo", "conditions": "ICR mice", "method_in_brief": "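Male ICR mice (17–18 g) were randomised into six groups (n = 10), with 5% glucose as control. Test compound was given i.v. every 3 days for five doses at 7.5 or 10 mg/kg (free form) or 7.5, 10 or 15 mg/kg drug-equivalent (nanoparticle). At the end, organs were harvested for viscera index, whole blood was taken for routine counts, and serum TP, ALB, UREA and Cr were measured. Data are mean ± SD, Student's t test.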"}, "[4]": {"conditions": "analyte total Pt (ICP-MS) in plasma"}},
  "data": [
    {"smiles": "O=C1[O][Pt]2([NH][C@@H]3CCCC[C@H]3[NH]2)[O]C1=O", "note": "[OXA, oxaliplatin]", "values": [
      {"measurement": "AUC0-t", "setting": "[1]; analyte OXA in plasma", "value": "1940 ± 390", "unit": "ng·h/mL"},
      {"measurement": "AUC0-∞", "setting": "[1]; analyte OXA in plasma", "value": "2030 ± 550", "unit": "ng·h/mL"},
      {"measurement": "CL", "setting": "[1]; analyte OXA in plasma", "value": "2,580 ± 560 mL/h/kg"},
      {"measurement": "Cmax", "setting": "[1]; analyte OXA in plasma", "value": "9580 ± 1420", "unit": "ng/mL"},
      {"measurement": "T1/2", "setting": "[1]; analyte OXA in plasma", "value": "0.16 ± 0.07", "unit": "h"},
      {"measurement": "Vz", "setting": "[1]; analyte OXA in plasma", "value": "567 ± 70", "unit": "mL/kg"},
      {"measurement": "AUC0-t", "setting": "[1]; [4]", "value": "13000 ± 3440", "unit": "ng·h/mL"},
      {"measurement": "AUC0-∞", "setting": "[1]; [4]", "value": "19980 ± 5650", "unit": "ng·h/mL"},
      {"measurement": "CL", "setting": "[1]; [4]", "value": "127.98 ± 36.2", "unit": "mL/h/kg"},
      {"measurement": "Cmax", "setting": "[1]; [4]", "value": "4760 ± 680", "unit": "ng/mL"},
      {"measurement": "T1/2", "setting": "[1]; [4]", "value": "17.52 ± 0.52", "unit": "h"},
      {"measurement": "Vz", "setting": "[1]; [4]", "value": "3,220 ± 818 mL/kg"},
      {"measurement": "tumor growth inhibition, dose dependence", "setting": "[2]", "value": "dose-dependent tumor growth inhibition"},
      {"measurement": "UREA", "setting": "[3]; 10 mg/kg i.v. every 3 days for five times", "value": "significant decrease"},
      {"measurement": "biochemical indexes (TP, ALB, UREA, Cr)", "setting": "[3]; i.v. every 3 days for five times, except UREA at 10 mg/kg", "value": "No significant change"}
    ]}
  ]
}
